From ChEMBL document CHEMBL3813631, “Design, synthesis, and pharmacological evaluation of JDTic analogs to examine the significance of replacement of the 3-hydroxyphenyl group with pyridine or thiophene bioisosteres” (Bioorg Med Chem, 2016)
Calls of active or inactive are those of the source. The calls are words filed in the database; no cut-off is given here.

Assays:
[1] = molecular target: Mu-type opioid receptor (Homo sapiens) (UniProt P35372); assay: Intrinsic activity at human mu opioid receptor expressed in CHO cell membrane assessed as increase in [35S]GTPgammaS binding at 10 uM after 1 hr by scintillation counting method; type: functional, cell membranes
Mu-type opioid receptor (Homo sapiens), sequence (P35372 whole entry): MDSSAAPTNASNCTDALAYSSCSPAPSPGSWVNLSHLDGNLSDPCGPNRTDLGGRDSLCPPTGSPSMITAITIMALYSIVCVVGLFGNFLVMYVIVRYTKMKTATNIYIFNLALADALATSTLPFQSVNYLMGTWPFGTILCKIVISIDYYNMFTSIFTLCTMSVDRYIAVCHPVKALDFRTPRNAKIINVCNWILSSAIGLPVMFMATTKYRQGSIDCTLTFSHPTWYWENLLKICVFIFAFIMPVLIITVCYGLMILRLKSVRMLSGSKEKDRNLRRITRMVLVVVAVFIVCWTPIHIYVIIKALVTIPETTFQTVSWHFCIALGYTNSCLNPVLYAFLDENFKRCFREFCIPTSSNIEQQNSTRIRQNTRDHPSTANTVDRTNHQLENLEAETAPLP

[2] = molecular target: Delta-type opioid receptor (Homo sapiens) (UniProt P41143); assay: Intrinsic activity at human delta opioid receptor expressed in CHO cell membrane assessed as increase in [35S]GTPgammaS binding at 10 uM after 1 hr by scintillation counting method; type: functional, cell membranes
Delta-type opioid receptor (Homo sapiens), sequence (P41143 whole entry): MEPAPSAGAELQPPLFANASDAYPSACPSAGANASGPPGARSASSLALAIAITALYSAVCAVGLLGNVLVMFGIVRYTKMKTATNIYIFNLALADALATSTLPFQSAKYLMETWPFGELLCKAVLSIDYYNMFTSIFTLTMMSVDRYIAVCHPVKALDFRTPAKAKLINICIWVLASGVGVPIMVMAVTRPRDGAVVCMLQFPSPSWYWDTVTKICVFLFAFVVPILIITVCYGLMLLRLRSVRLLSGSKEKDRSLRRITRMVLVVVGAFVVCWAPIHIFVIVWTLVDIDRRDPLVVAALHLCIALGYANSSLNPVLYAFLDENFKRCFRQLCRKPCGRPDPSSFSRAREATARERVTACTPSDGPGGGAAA

[3] = molecular target: Kappa-type opioid receptor (Homo sapiens) (UniProt P41145); assay: Intrinsic activity at human kappa opioid receptor expressed in CHO cell membrane assessed as increase in [35S]GTPgammaS binding at 10 uM after 1 hr by scintillation counting method; type: functional, cell membranes
Kappa-type opioid receptor (Homo sapiens), sequence (P41145 whole entry): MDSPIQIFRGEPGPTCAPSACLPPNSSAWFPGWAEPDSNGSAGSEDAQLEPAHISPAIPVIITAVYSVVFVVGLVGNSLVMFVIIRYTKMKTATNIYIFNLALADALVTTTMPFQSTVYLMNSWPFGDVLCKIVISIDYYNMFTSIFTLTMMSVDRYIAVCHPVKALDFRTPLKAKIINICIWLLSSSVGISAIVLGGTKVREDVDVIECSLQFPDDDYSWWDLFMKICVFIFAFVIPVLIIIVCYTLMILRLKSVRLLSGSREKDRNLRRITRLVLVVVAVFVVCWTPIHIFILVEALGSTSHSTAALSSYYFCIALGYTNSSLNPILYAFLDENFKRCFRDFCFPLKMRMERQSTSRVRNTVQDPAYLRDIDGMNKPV

[4] = molecular target: Kappa-type opioid receptor (Homo sapiens) (UniProt P41145); assay: Antagonist activity at human kappa opioid receptor expressed in CHO cell membrane assessed as inhibition of U69,593-induced [35S]GTPgammaS binding after 1 hr by scintillation counting method; type: functional, cell membranes
In short: (§1)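 Antagonist Ke values were obtained from [35S]GTPγS binding at each opioid receptor. Each value is the mean ± SEM of at least three independent experiments, and each experiment was run in duplicate.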

CHO [5] = assay: Selectivity ratio of Ke for human mu opioid receptor expressed in CHO cell membrane to Ke for human kappa opioid receptor expressed in CHO cell membrane; type: cell-based
CHO [6] = assay: Selectivity ratio of Ke for human delta opioid receptor expressed in CHO cell membrane to Ke for human kappa opioid receptor expressed in CHO cell membrane; type: cell-based
[7] = molecular target: Mu-type opioid receptor (Homo sapiens) (UniProt P35372); assay: Antagonist activity at human mu opioid receptor expressed in CHO cell membrane assessed as inhibition of DAMGO-induced [35S]GTPgammaS binding after 1 hr by scintillation counting method; type: functional, cell membranes; in short: as §1
[8] = molecular target: Delta-type opioid receptor (Homo sapiens) (UniProt P41143); assay: Antagonist activity at human delta opioid receptor expressed in CHO cell membrane assessed as inhibition of DPDPE-induced [35S]GTPgammaS binding after 1 hr by scintillation counting method; type: functional, cell membranes; in short: as §1

Row | SMILES | Intrinsic activity [1] | Intrinsic activity [2] | Intrinsic activity [3] | Ke [4] [nM] | Ratio Ke (CHO [5]) | Ratio Ke (CHO [6]) | Ke [7] [nM] | Ke [8] [nM]
1 | CC(C)[C@@H](CN1CCC(c2cccnc2)CC1)NC(=O)[C@H]1Cc2ccc(O)cc2CN1 | inactive | inactive | inactive | 0.51 | 89 | 2240 |  | 
2 | CC(C)[C@@H](CN1CCC(C)(c2cccnc2)CC1)NC(=O)[C@H]1Cc2ccc(O)cc2CN1 | inactive | inactive | inactive | 0.18 | 273 | > 16700 |  | 
3 | CC(C)[C@@H](CN1CCC(c2ccccc2)CC1)NC(=O)[C@H]1Cc2ccc(O)cc2CN1 |  |  |  |  | 77 | 5510 |  | 
4 | CC(C)[C@@H](CN1CCC(c2ccncc2)CC1)NC(=O)[C@H]1Cc2ccc(O)cc2CN1 | inactive | inactive | inactive | 0.51 | 112 | 1350 |  | 
5 | CC(C)[C@@H](CN1CCC(C)(c2ccncc2)CC1)NC(=O)[C@H]1Cc2ccc(O)cc2CN1 | inactive | inactive | inactive | 1.75 | 88 | 1430 |  | 
6 | CC(C)[C@@H](CN1CCC(c2ccsc2)CC1)NC(=O)[C@H]1Cc2ccc(O)cc2CN1 | inactive | inactive | inactive | 0.12 | 33 | 983 | 3.93 | 118
7 | CC(C)[C@@H](CN1CCC(c2ccccn2)CC1)NC(=O)[C@H]1Cc2ccc(O)cc2CN1 | inactive | inactive | inactive | 0.43 | 33 | 1370 |  | 
